Experimental data published in ChEMBL document CHEMBL3232882, “N-Acyl-phosphoramidates as potential novel form of gemcitabine prodrugs” (Bioorg Med Chem, 2014).
Calls of active or inactive are those of the source. The calls are words filed in the database; no cut-off is given here.

Experiments:
[1] = molecular target: T1, Adenosine 5'-monophosphoramidase HINT1 (Homo sapiens, UniProt P49773); assay: Drug metabolism in human K562 cell lysate assessed as HINT-1-mediated compound formation by measuring retention time at 1 mM after 22 hrs by RP-HPLC analysis relative to control; type: ADME, cell-based; conditions: k562, 22 h, 1000 µM
Procedure, shortened: (§1)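 K562 lysate from confluent cells, scraped and sonicated in PBS with protease inhibitors. Substrate 1 mM in 20 mM Na-HEPES pH 7.2, 0.5 mM MgCl2, with lysate protein, 22 h at 37 °C. Quenched on ice, heat-denatured, centrifuged. Supernatant analysed by C18 RP-HPLC (0–8% acetonitrile in 0.1 M TEAB pH 7.4, 20 min) at 260 nm. Peaks integrated; products identified by co-injection; mean ± SE, at least duplicate.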

[2] = molecular target: T1, Adenosine 5'-monophosphoramidase HINT1; assay: Drug metabolism in human K562 cell lysate assessed as HINT-1-mediated gemcitabine formation at 1 mM after 22 hrs by RP-HPLC analysis relative to control; type: ADME, cell-based; conditions: k562, 22 h, 1000 µM; procedure, shortened: as §1
[3] = molecular target: T1, Adenosine 5'-monophosphoramidase HINT1; assay: Drug metabolism in human K562 cell lysate assessed as HINT-1-mediated gemcitabine 5'-monophosphate formation at 1 mM after 22 hrs by RP-HPLC analysis relative to control; type: ADME, cell-based; conditions: k562, 22 h, 1000 µM; procedure, shortened: as §1
[4] = molecular target: T2, Adenosine 5'-monophosphoramidase HINT1 (Oryctolagus cuniculus, UniProt P80912); assay: Drug metabolism assessed as recombinant rabbit HINT1-mediated hydrolysis of NH2-pdFdC to pdFdC per ug protein at 1 mM by RP-HPLC analysis; type: ADME; conditions: 1000 µM
[5] = molecular target: T2, Adenosine 5'-monophosphoramidase HINT1; assay: Drug metabolism assessed as recombinant rabbit HINT1-mediated hydrolysis of NH2-pdFdC to pdFdC per ug protein at 0.2 mM by RP-HPLC analysis; type: ADME; conditions: 200 µM
Procedure, shortened: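 Recombinant Hint-1 expressed in E. coli BL21 from pSGA02-HINT, purified by AMP-agarose affinity; hydrolysis of NH2-pdFdC to pdFdC at 0.2 mM substrate, activity expressed per µg protein; products followed by RP-HPLC on C18 column with acetonitrile gradient in 0.1 M triethylammonium bicarbonate, pH 7.4, peak areas integrated.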

[6] = molecular target: T1, Adenosine 5'-monophosphoramidase HINT1; assay: Drug metabolism in human K562 cell lysate assessed as HINT-1-mediated compound dephosphorylation at 1 mM after 22 hrs by RP-HPLC analysis relative to control; type: ADME, cell-based; conditions: k562, 22 h, 1000 µM; procedure, shortened: as §1
[7] = molecular target: T1, Adenosine 5'-monophosphoramidase HINT1; assay: Drug level in human K562 cell lysate treated with 1 mM gemcitabine 5'-phosphoramidate assessed as HINT-1-mediated compound formation after 22 hrs by RP-HPLC analysis relative to control; type: ADME, cell-based; conditions: k562, 22 h; procedure, shortened: as §1
K562 = assay: Cytotoxicity against human K562 cells assessed as reduction of cell survival after 48 hrs by MTT assay; type: functional, cell-based; conditions: K562, 48 h
Procedure, shortened: (§2)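 HUVEC (from fresh umbilical cords, gelatin-coated dishes, RPMI 1640 with 20% FBS, heparin, ECGF) and K562 (RPMI 1640, 10% FCS) were seeded at 7×10^3 per well. After 24 h, exposure for 48 h to compounds from 100 mM aqueous stock, final 1 mM down to 1×10^-6 mM. MTT read at 570/650 nm; untreated = 100%; IC50 from dose-response curves, mean of 2 experiments in triplicate.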

HUVEC = assay: Cytotoxicity against HUVEC assessed as cell after 48 hrs by MTT assay; type: cell-based; conditions: Homo sapiens; procedure, shortened: as §2
HeLa [8] = assay: Cytotoxicity against human HeLa cells assessed as reduction of cell survival after 72 hrs by MTT assay; type: functional, cell-based
Procedure, shortened: (§3)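 HeLa seeded at 7×10^3 and CFPAC at 10^4 per well in RPMI 1640 with 10% FCS under 5% CO2. After 24 h, exposure to compounds (aqueous 100 mM stock; final 1 mM to 1×10^-6 mM) for 72 or 96 h. MTT 2 h, formazan dissolved in 20% SDS/50% DMF pH 4.7, A570/650. Untreated cells = 100%; IC50 from dose-response curves, 2 independent experiments in triplicate.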

HeLa [9] = assay: Cytotoxicity against human HeLa cells assessed as reduction of cell survival after 96 hrs by MTT assay; type: functional, cell-based; procedure, shortened: as §3
CFPAC-1 [10] = assay: Cytotoxicity against human CFPAC-1 cells assessed as reduction of cell survival after 72 hrs by MTT assay; type: functional, cell-based; conditions: CFPAC-1, 72 h; procedure, shortened: as §3
CFPAC-1 [11] = assay: Cytotoxicity against human CFPAC-1 cells assessed as reduction of cell survival after 96 hrs by MTT assay; type: functional, cell-based; conditions: CFPAC-1, 96 h; procedure, shortened: as §3
Escherichia coli [12] = assay: Activity of Escherichia coli DNA polymerase 1 without 3' to 5'-exonucleolytic activity after 2 hrs by single base extension reaction based electrophoresis method
Procedure, shortened: (§4)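 Test compound with KF+ or KF- (1U) in 0.05 M Tris-HCl pH 8.0, 5 mM MgCl2, 1 mM DTT, 2 h at 37 °C, then heat-denatured. Read-out was 20% PAGE/7 M urea, autoradiography and quantitation of n+1 product; dCTP reaction served as control.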

Thermococcus sp. 9oN-7 [13] = assay: Activity of Thermococcus sp. 9oN-7 therminator DNA polymerase after 2 hrs by single base extension reaction based electrophoresis method
[14] = molecular target: T2, Adenosine 5'-monophosphoramidase HINT1; assay: Stability assessed as rabbit recombinant HINT1-mediated compound hydrolysis at 1 mM after 22 hrs by RP-HPLC analysis; type: ADME; conditions: 1000 µM
Procedure, shortened: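 Recombinant Hint-1 was expressed from pSGA02-HINT in E. coli BL21, purified on AMP-agarose, and dialysed into 20 mM Tris pH 7.5/150 mM NaCl. Substrate 1 mM in 20 mM Na-HEPES pH 7.2, 0.5 mM MgCl2 with rHint-1, 22 h at 37 °C. Analysed by C18 RP-HPLC at 260 nm via peak integration; mean ± SE of at least duplicate.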

Escherichia coli [15] = assay: Activity of Escherichia coli DNA polymerase 1 with 3' to 5'-exonucleolytic activity after 2 hrs by single base extension reaction based electrophoresis method; procedure, shortened: as §4
[16] = Inhibition of Escherichia coli DNA polymerase 1 with 3' to 5'-exonucleolytic activity using dCTP as substrate assessed as single base extension reaction after 2 hrs
Procedure, shortened: (§5)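 Compound (0.4–2.0 mM; 1- to 5-fold over dCTP) added together with 0.4 mM dCTP in 0.05 M Tris-HCl pH 8.0, 5 mM MgCl2, 1 mM DTT, 2 h at 37 °C. The n+1 product was quantified after 20% PAGE/7 M urea and autoradiography; EC50 is the concentration giving 50% inhibition.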

[17] = Inhibition of Escherichia coli DNA polymerase 1 without 3' to 5'-exonucleolytic activity using dCTP as substrate assessed as single base extension reaction after 2 hrs; procedure, shortened: as §5
[18] = molecular target: T3, DNA polymerase alpha catalytic subunit (Homo sapiens, UniProt P09884); assay: Inhibition of human DNA polymerase alpha using dCTP as substrate assessed as single base extension reaction after 2 hrs
T3 sequence (P09884 whole entry): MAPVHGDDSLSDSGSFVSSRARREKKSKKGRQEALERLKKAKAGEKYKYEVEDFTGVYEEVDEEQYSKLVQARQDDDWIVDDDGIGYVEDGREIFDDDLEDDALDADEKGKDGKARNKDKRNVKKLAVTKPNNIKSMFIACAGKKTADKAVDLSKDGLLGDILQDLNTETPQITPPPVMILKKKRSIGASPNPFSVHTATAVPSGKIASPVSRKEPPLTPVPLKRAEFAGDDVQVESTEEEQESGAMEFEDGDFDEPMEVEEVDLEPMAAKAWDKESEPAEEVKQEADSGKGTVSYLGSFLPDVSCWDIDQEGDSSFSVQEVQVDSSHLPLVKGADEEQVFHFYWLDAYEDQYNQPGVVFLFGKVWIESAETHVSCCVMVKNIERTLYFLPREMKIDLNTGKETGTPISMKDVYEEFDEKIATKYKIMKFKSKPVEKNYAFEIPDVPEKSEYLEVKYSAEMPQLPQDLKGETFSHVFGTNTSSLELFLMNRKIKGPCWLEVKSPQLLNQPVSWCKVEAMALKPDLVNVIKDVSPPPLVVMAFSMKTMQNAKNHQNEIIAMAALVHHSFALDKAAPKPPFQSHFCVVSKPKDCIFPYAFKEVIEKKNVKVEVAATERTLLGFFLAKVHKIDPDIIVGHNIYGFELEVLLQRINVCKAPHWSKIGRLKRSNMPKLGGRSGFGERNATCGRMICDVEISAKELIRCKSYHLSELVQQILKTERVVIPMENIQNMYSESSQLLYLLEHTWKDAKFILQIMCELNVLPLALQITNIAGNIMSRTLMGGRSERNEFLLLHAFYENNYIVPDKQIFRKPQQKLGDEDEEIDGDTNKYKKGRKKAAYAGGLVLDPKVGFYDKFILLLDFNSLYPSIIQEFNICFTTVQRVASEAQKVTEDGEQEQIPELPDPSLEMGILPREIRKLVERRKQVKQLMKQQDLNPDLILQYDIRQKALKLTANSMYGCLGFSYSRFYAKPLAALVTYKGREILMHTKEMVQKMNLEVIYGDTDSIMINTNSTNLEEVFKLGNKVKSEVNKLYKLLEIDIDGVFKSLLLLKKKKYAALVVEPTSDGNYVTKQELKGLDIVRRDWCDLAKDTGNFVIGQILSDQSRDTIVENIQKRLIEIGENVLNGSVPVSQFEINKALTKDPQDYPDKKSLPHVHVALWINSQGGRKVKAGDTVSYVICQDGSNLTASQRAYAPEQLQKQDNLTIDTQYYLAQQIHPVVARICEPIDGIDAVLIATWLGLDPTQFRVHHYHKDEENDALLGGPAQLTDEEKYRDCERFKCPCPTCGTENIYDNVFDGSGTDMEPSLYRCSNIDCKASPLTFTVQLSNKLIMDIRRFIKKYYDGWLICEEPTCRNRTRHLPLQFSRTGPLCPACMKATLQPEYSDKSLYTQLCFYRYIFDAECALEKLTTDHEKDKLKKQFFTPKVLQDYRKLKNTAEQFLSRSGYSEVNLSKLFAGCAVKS

[19] = molecular target: T4, HINT1 (adenosine 5'-monophosphoramidase) (Homo sapiens, UniProt P49773); assay: Stability in human HeLa cell lysate assessed as HINT-1-mediated phosphoramidase activity by measuring compound remaining at 1 mM after 22 hrs by RP-HPLC analysis relative to control; type: ADME, cell-based; conditions: read-out: Stability
Procedure, shortened: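 HeLa lysate from confluent cells, sonicated in PBS with protease inhibitors. Substrate 1 mM in 20 mM Na-HEPES pH 7.2, 0.5 mM MgCl2, 22 h at 37 °C. Ice-quenched, heat-denatured, centrifuged. C18 RP-HPLC (acetonitrile 0–8% in 0.1 M TEAB pH 7.4) at 260 nm; intact substrate quantified by peak integration; mean ± SE of at least duplicate.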

[20] = molecular target: T4, HINT1 (adenosine 5'-monophosphoramidase); assay: Stability in human K562 cell lysate assessed as HINT-1-mediated phosphoramidase activity by measuring compound remaining at 1 mM after 22 hrs by RP-HPLC analysis relative to control; type: ADME, cell-based; conditions: read-out: Stability; procedure, shortened: as §1
Thermococcus sp. 9oN-7 [21] = assay: Inhibition of Thermococcus sp. 9oN-7 therminator DNA polymerase assessed as single base extended product level after 1 hr by single base extension reaction based electrophoresis method; set-up: concentration or dose not given beside the values

T1 sequence (P49773 whole entry): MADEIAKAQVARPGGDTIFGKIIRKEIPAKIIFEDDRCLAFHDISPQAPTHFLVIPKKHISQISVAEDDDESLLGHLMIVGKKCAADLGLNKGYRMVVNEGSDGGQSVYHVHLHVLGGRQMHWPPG
T2 sequence (P80912 whole entry): as the sequence (P49773 whole entry) above, with R37Q, V65A, D69A, N91K, H122N counted along it
T4 sequence (P49773 whole entry): as the sequence (P49773 whole entry) above

Row | Structure (SMILES) | Retention_time [1] | Drug metabolism [5] | Drug metabolism [7] | IC50 (K562) | IC50 (HUVEC) | IC50 (HeLa [8]) | IC50 (HeLa [9]) | IC50 (CFPAC-1 [10]) | IC50 (CFPAC-1 [11]) | other results
1 | Nc1ccn([C@@H]2O[C@H](COP(N)(=O)O)[C@@H](O)C2(F)F)c(=O)n1 | 10.6 min | 0.88 nmol/min/µg | – | – | – | – | – | – | – | Drug metabolism [2]: metabolite_detected; Drug metabolism [3]: metabolite_detected; Drug metabolism [4]: 1.88 nmol/min/µg
2 | Nc1ccn([C@@H]2O[C@H](COP(=O)(O)O)[C@@H](O)C2(F)F)c(=O)n1 | 11.1 min | – | metabolite_detected | – | – | – | – | – | – | Drug metabolism [6]: metabolite_detected
3 | Nc1ncnc2c1ncn2[C@@H]1O[C@H](COP(N)(=O)O)[C@@H](O)[C@H]1O | – | 1.71 nmol/min/µg | – | – | – | – | – | – | – | –
4 | Nc1ccn([C@@H]2O[C@H](CO)[C@@H](O)C2(F)F)c(=O)n1 [GEMCITABINE] | 11.8 min | – | metabolite_detected | 0.05 µM | 0.003 µM | 10 µM | 0.9 µM | 0.47 µM | 0.35 µM | –
5 | Nc1ccn([C@@H]2O[C@H](COP(=O)(O)NC(=O)c3ccncc3)[C@@H](O)C2(F)F)c(=O)n1 | – | – | – | 0.1 µM | 0.05 µM | 10 µM | 0.9 µM | 0.62 µM | 0.45 µM | Activity (Escherichia coli [12]): inactive; Activity (Thermococcus sp. 9oN-7 [13]): inactive; Stability [14]: Stable; Activity (Escherichia coli [15]): inactive; EC50 [16]: > 2000 µM; EC50 [17]: > 2000 µM; EC50 [18]: > 500 µM; remaining at 22 h, 1000 µM [19]: 76.7%; remaining at 22 h, 1000 µM [20]: 82.8%; Activity (Thermococcus sp. 9oN-7 [21]): 100%
